Laboratory results reported in publication PMC4127500 (Scientific Reports, 2014).
Converted amounts (≈) assume the structure as drawn.

Legend:
RAW 264.7 cells = test: MTT cell viability assay; assay type: cell-based, murine; conditions: RAW 264.7 monocytes; 24 h
Procedure, shortened: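 RAW 264.7 cells kept in DMEM with 4 mM L-glutamine, 10% FCS, 2 mM nonessential amino acids and penicillin/streptomycin at 37°C, 5% CO2. Cells were exposed 24 h to test compound or antibiotics, free or combined. Viability was read by MTT (reagent 5 mg.mL−1 in PBS) in three replicates, as % of PBS (pH 7.4) control; mastoparan-L (1–100 μg.mL−1) was the positive control.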

E. coli 6881 = test: Minimum inhibitory concentration; assay type: cell-based
Procedure, shortened: (§1)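 Broth microdilution in Mueller Hinton Broth per CLSI. Inoculum was pre-incubated in TSB at 30°C to 0.5 McFarland. Amoxicillin, ampicillin, cefotaxime and gentamicin were tested over 0.5–1024 µg.mL−1, alone or with test compound at 128 µg.mL−1. Each set was repeated three times.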

E. coli (TEM-1) = test: Minimum inhibitory concentration; assay type: cell-based
Procedure, shortened: as §1

P. aeruginosa 6817 = test: Minimum inhibitory concentration; assay type: cell-based
Procedure, shortened: as §1

E. coli 1812446 = test: Minimum inhibitory concentration; assay type: cell-based
Procedure, shortened: as §1

[1] = test system: E. coli 1812446 clinical strain; test: Murine non-lethal Escherichia coli infection model; assay type: in vivo, C57BL/6 mice; conditions: E. coli infected mice
Procedure, shortened: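 C57BL/6 mice (18–22 g, n = 6/group) got i.p. 200 μl holding 2.5 × 10^8 CFU of E. coli 1812446. One hour later they were treated i.p. with penicillin or ampicillin (100 or 200 mg.kg−1) or gentamicin (10 mg.kg−1), at 12, 24, 48 and 72 h over 7 days. On day 7, blood and peritoneal fluid were serially diluted and plated in triplicate on Mueller Hinton agar at 37°C overnight. Detection limit was 100 CFU.ml−1.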

E. coli 2101123 = test: Minimum inhibitory concentration; assay type: cell-based
Procedure, shortened: as §1

S. aureus 7314 = test: Minimum inhibitory concentration; assay type: cell-based
Procedure, shortened: as §1

B. cereus 6591 = test: Minimum inhibitory concentration; assay type: cell-based
Procedure, shortened: as §1

S. aureus ATCC33591 = test: Minimum inhibitory concentration; assay type: cell-based
Procedure, shortened: as §1

S. aureus (ATCC33591) = test: Murine non-lethal Staphylococcus aureus infection model; assay type: in vivo, C57BL/6 mice; conditions: S. aureus infected mice
Procedure, shortened: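 C57BL/6 mice (18–22 g, n = 6/group) got i.p. 100 µL of S. aureus ATCC33591 at 2 × 10^5 CFU.mL−1. After 1 h, penicillin or ampicillin (100 or 200 mg.kg−1) or cefotaxime (35 mg.kg−1) was given i.p. at 12, 24, 48 and 72 h over 7 days. Day-7 blood and peritoneal fluid were serially diluted, plated in triplicate on mannitol salt agar, and counted as CFU.mL−1.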

[2] = E. coli 6881, in the presence of dBLIP1 (128 µg.mL^−1)
[3] = E. coli 6881, in the presence of dBLIP2 (128 µg.mL^−1)
[4] = E. coli (TEM-1), in the presence of dBLIP1 (128 µg.mL^−1)
[5] = E. coli (TEM-1), in the presence of dBLIP2 (128 µg.mL^−1)
[6] = P. aeruginosa 6817, in the presence of dBLIP1 (128 µg.mL^−1)
[7] = P. aeruginosa 6817, in the presence of dBLIP2 (128 µg.mL^−1)
[8] = E. coli 1812446, in the presence of dBLIP1 (128 µg.mL^−1)
[9] = E. coli 1812446, in the presence of dBLIP2 (128 µg.mL^−1)
[10] = E. coli 2101123, in the presence of dBLIP1 (128 µg.mL^−1)
[11] = E. coli 2101123, in the presence of dBLIP2 (128 µg.mL^−1)
[12] = S. aureus 7314, in the presence of dBLIP1 (128 µg.mL^−1)
[13] = S. aureus 7314, in the presence of dBLIP2 (128 µg.mL^−1)
[14] = B. cereus 6591, in the presence of dBLIP1 (128 µg.mL^−1)
[15] = B. cereus 6591, in the presence of dBLIP2 (128 µg.mL^−1)
[16] = S. aureus ATCC33591, in the presence of dBLIP1 (128 µg.mL^−1)
[17] = S. aureus ATCC33591, in the presence of dBLIP2 (128 µg.mL^−1)
[18] = Staphylococcus aureus, ATCC33591

CC1(C)S[C@@H]2[C@H](NC(=O)Cc3ccccc3)C(=O)N2[C@H]1C(=O)O [Penicillin G]
cytotoxic activity against RAW 264.7 (MTT cell viability) (RAW 264.7 cells): 150 µg/mL

CNC(C)C1CCC(N)C(OC2C(N)CC(N)C(OC3OCC(C)(O)C(NC)C3O)C2O)O1 (centres unmarked) [GEN, Gentamicin]
MIC (E. coli 6881; [2]): 4 µg/mL | MIC (E. coli 6881; [3]): 4 µg/mL | MIC (E. coli 6881; Escherichia coli, 6881): 32 µg/mL (≈ 67 µM) | MIC (E. coli (TEM-1); [4]): 4 µg/mL | MIC (E. coli (TEM-1); [5]): 4 µg/mL | MIC (E. coli (TEM-1); Escherichia coli): 32 µg/mL (≈ 67 µM) | MIC (P. aeruginosa 6817; [6]): 8 µg/mL | MIC (P. aeruginosa 6817; [7]): 8 µg/mL | MIC (P. aeruginosa 6817; Pseudomonas aeruginosa, 6817): 32 µg/mL (≈ 67 µM) | MIC (E. coli 1812446; [8]): 128 µg/mL | MIC (E. coli 1812446; [9]): 128 µg/mL | MIC (E. coli 1812446; Escherichia coli, 1812446): 512 µg/mL (≈ 1070 µM) | CFU, antibiotic alone ([1]; gentamicin 10 mg.kg^−1 i.p.): efficient CFU decline | MIC (E. coli 2101123; [10]): 128 µg/mL | MIC (E. coli 2101123; [11]): 128 µg/mL | MIC (E. coli 2101123; Escherichia coli, 2101123): 256 µg/mL (≈ 536 µM) | MIC (S. aureus 7314; [12]): 8 µg/mL | MIC (S. aureus 7314; [13]): 8 µg/mL | MIC (S. aureus 7314; Staphylococcus aureus, 7314): 64 µg/mL (≈ 134 µM) | MIC (B. cereus 6591; [14]): 4 µg/mL | MIC (B. cereus 6591; [15]): 4 µg/mL | MIC (B. cereus 6591; Bacillus cereus, 6591): 32 µg/mL (≈ 67 µM) | cytotoxic activity against RAW 264.7 (MTT cell viability) (RAW 264.7 cells): 150 µg/mL | MIC (S. aureus ATCC33591; [16]): 8 µg/mL | MIC (S. aureus ATCC33591; [17]): 8 µg/mL | MIC (S. aureus ATCC33591; [18]): 64 µg/mL (≈ 134 µM)

CC1(C)S[C@@H]2[C@H](NC(=O)[C@H](N)c3ccccc3)C(=O)N2[C@H]1C(=O)O [AMP, Ampicillin]
CFU, antibiotic alone (S. aureus (ATCC33591); 200 mg.kg^−1 i.p.): CFUs were slightly reduced | MIC (E. coli 6881; [2]): 32 µg/mL | MIC (E. coli 6881; [3]): 32 µg/mL | MIC (E. coli 6881; Escherichia coli, 6881): 128 µg/mL (≈ 366 µM) | MIC (E. coli (TEM-1); Escherichia coli): 1020 µg/mL (≈ 2930 µM) | MIC (P. aeruginosa 6817; [6]): 32 µg/mL | MIC (P. aeruginosa 6817; [7]): 32 µg/mL | MIC (P. aeruginosa 6817; Pseudomonas aeruginosa, 6817): 512 µg/mL (≈ 1470 µM) | MIC (E. coli 1812446; [8]): 512 µg/mL | MIC (E. coli 1812446; [9]): 512 µg/mL | MIC (E. coli 1812446; Escherichia coli, 1812446): > 512 µg/mL | CFU, antibiotic alone ([1]; 100 mg.kg^−1 i.p.): did not cause any bactericidal effect | CFU, antibiotic alone ([1]; 200 mg.kg^−1 i.p.): a lower reduction in CFU | MIC (E. coli 2101123; [10]): 256 µg/mL | MIC (E. coli 2101123; [11]): 256 µg/mL | MIC (E. coli 2101123; Escherichia coli, 2101123): > 512 µg/mL | MIC (S. aureus 7314; [12]): 32 µg/mL | MIC (S. aureus 7314; [13]): 32 µg/mL | MIC (S. aureus 7314; Staphylococcus aureus, 7314): 512 µg/mL (≈ 1470 µM) | MIC (B. cereus 6591; [14]): 16 µg/mL | MIC (B. cereus 6591; [15]): 8 µg/mL | MIC (B. cereus 6591; Bacillus cereus, 6591): 256 µg/mL (≈ 733 µM) | cytotoxic activity against RAW 264.7 (MTT cell viability) (RAW 264.7 cells): 200 µg/mL | MIC (S. aureus ATCC33591; [16]): 128 µg/mL | MIC (S. aureus ATCC33591; [17]): 128 µg/mL | MIC (S. aureus ATCC33591; [18]): 512 µg/mL (≈ 1470 µM)

CC1(C)S[C@@H]2[C@H](NC(=O)[C@H](N)c3ccc(O)cc3)C(=O)N2[C@H]1C(=O)O [AMX, Amoxicillin]
MIC (E. coli 6881; [2]): 32 µg/mL | MIC (E. coli 6881; [3]): 16 µg/mL | MIC (E. coli 6881; Escherichia coli, 6881): 128 µg/mL (≈ 350 µM) | MIC (E. coli (TEM-1); Escherichia coli): 128 µg/mL (≈ 350 µM) | MIC (P. aeruginosa 6817; [6]): 32 µg/mL | MIC (P. aeruginosa 6817; [7]): 16 µg/mL | MIC (P. aeruginosa 6817; Pseudomonas aeruginosa, 6817): 512 µg/mL (≈ 1400 µM) | MIC (E. coli 1812446; [8]): 16 µg/mL | MIC (E. coli 1812446; [9]): 16 µg/mL | MIC (E. coli 1812446; Escherichia coli, 1812446): 256 µg/mL (≈ 701 µM) | MIC (E. coli 2101123; [10]): 8 µg/mL | MIC (E. coli 2101123; [11]): 8 µg/mL | MIC (E. coli 2101123; Escherichia coli, 2101123): 256 µg/mL (≈ 701 µM) | MIC (S. aureus 7314; [12]): 32 µg/mL | MIC (S. aureus 7314; [13]): 16 µg/mL | MIC (S. aureus 7314; Staphylococcus aureus, 7314): 512 µg/mL (≈ 1400 µM) | MIC (B. cereus 6591; [14]): 8 µg/mL | MIC (B. cereus 6591; [15]): 8 µg/mL | MIC (B. cereus 6591; Bacillus cereus, 6591): 256 µg/mL (≈ 701 µM) | MIC (S. aureus ATCC33591; [16]): 32 µg/mL | MIC (S. aureus ATCC33591; [17]): 32 µg/mL | MIC (S. aureus ATCC33591; [18]): 512 µg/mL (≈ 1400 µM)

CO/N=C(\C(=O)N[C@@H]1C(=O)N2C(C(=O)O)=C(COC(C)=O)CS[C@H]12)c1csc(N)n1 [CTX, Cefotaxime]
CFU, antibiotic alone (S. aureus (ATCC33591); cefotaxime 35 mg.kg^−1 i.p.): efficient reduction in CFU | MIC (E. coli 6881; [2]): 8 µg/mL | MIC (E. coli 6881; [3]): 8 µg/mL | MIC (E. coli 6881; Escherichia coli, 6881): 64 µg/mL (≈ 141 µM) | MIC (E. coli (TEM-1); [4]): 4 µg/mL | MIC (E. coli (TEM-1); [5]): 4 µg/mL | MIC (E. coli (TEM-1); Escherichia coli): 32 µg/mL (≈ 70.3 µM) | MIC (P. aeruginosa 6817; [6]): 8 µg/mL | MIC (P. aeruginosa 6817; [7]): 8 µg/mL | MIC (P. aeruginosa 6817; Pseudomonas aeruginosa, 6817): 64 µg/mL (≈ 141 µM) | MIC (E. coli 1812446; [8]): 16 µg/mL | MIC (E. coli 1812446; [9]): 16 µg/mL | MIC (E. coli 1812446; Escherichia coli, 1812446): 256 µg/mL (≈ 562 µM) | MIC (E. coli 2101123; [10]): 8 µg/mL | MIC (E. coli 2101123; [11]): 8 µg/mL | MIC (E. coli 2101123; Escherichia coli, 2101123): 128 µg/mL (≈ 281 µM) | MIC (S. aureus 7314; [12]): 8 µg/mL | MIC (S. aureus 7314; [13]): 8 µg/mL | MIC (S. aureus 7314; Staphylococcus aureus, 7314): 128 µg/mL (≈ 281 µM) | MIC (B. cereus 6591; [14]): 8 µg/mL | MIC (B. cereus 6591; [15]): 8 µg/mL | MIC (B. cereus 6591; Bacillus cereus, 6591): 64 µg/mL (≈ 141 µM) | MIC (S. aureus ATCC33591; [16]): 8 µg/mL | MIC (S. aureus ATCC33591; [17]): 8 µg/mL | MIC (S. aureus ATCC33591; [18]): 128 µg/mL (≈ 281 µM)

Mastoparan-L
cytotoxic activity against RAW 264.7 (MTT cell viability) (RAW 264.7 cells): 10 µg/mL
